Experimental data as given in ChEMBL document CHEMBL1154721, “Synthesis, antitumor activity and molecular docking study of novel sulfonamide-Schiff's bases, thiazolidinones, benzothiazinones and their C-nucleoside derivatives” (Eur J Med Chem, 2010).
In brackets after ≈: the same amount, converted by molar mass.

Test system: MCF7
Test: Cytotoxicity against human MCF7 cells after 48 hrs by SRB assay
Type: functional, cell-based
Method in brief: (§1)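 Cells were seeded and left 24 h to attach before dosing, then exposed to test compound at […], in triplicate wells per dose. Incubation was 48 h at 37 °C under 5% CO2. Cells were then fixed, washed and stained with sulforhodamine B, excess dye was removed with acetic acid, bound dye was recovered in Tris-EDTA buffer, and colour intensity was read on an ELISA reader.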
Compound O=c1[nH]cc(F)c(=O)[nH]1 [FLUOROURACIL] has an IC50 of 0.67 µg/mL (≈ 5.15 µM).

Test system: HeLa
Test: Cytotoxicity against human HeLa cells after 48 hrs by SRB assay
Type: functional, cell-based
Method in brief: as §1
With O=c1[nH]cc(F)c(=O)[nH]1 [FLUOROURACIL] the IC50 was 1.01 µg/mL (≈ 7.76 µM).

Target: not listed separately
Test: Inhibition of PTK
O=C1CSC([C@H](O)[C@H](O)[C@@H](O)[C@@H](O)CO)N1c1ccc(S(=O)(=O)Nc2ccccn2)cc1 (stereo partly specified) gave a Ki of 2350 nM. Work on Nc1ccc(S(=O)(=O)Nc2ccccn2)cc1 [SULFAPYRIDINE] yielded a Ki of 3590 nM. With COc1ccc(C2Sc3ccccc3C(=O)N2c2ccc(S(=O)(=O)Nc3ccccn3)cc2)c(O)c1 (stereo unspecified) the Ki was 4720 nM. In the case of O=S(=O)(Nc1ccccn1)c1ccc(/N=C/[C@H](O)[C@H](O)[C@@H](O)[C@@H](O)CO)cc1, the Ki is reported as 331 nM. With COc1ccc(C2SCC(=O)N2c2ccc(S(=O)(=O)Nc3ccccn3)cc2)c(O)c1 (stereo unspecified) the Ki was 15400 nM. For COc1ccc(/C=N/c2ccc(S(=O)(=O)Nc3ccccn3)cc2)cc1OC, the Ki was 258 nM. Compound COc1ccc(/C=N/c2ccc(S(=O)(=O)Nc3ccccn3)cc2)c(O)c1 has a Ki of 258 nM. COc1cc(C2Sc3ccccc3C(=O)N2c2ccc(S(=O)(=O)Nc3ccccn3)cc2)cc(OC)c1OC (stereo unspecified) gave a Ki of 48700 nM. COc1cc(C2SCC(=O)N2c2ccc(S(=O)(=O)Nc3ccccn3)cc2)cc(OC)c1OC (stereo unspecified) gave a Ki of 5320 nM. With COc1ccc(C2SCC(=O)N2c2ccc(S(=O)(=O)Nc3ccccn3)cc2)cc1 (stereo unspecified) the Ki was 705 nM. Work on COc1ccc(C2Sc3ccccc3C(=O)N2c2ccc(S(=O)(=O)Nc3ccccn3)cc2)cc1OC (stereo unspecified) yielded a Ki of 2510 nM. COc1cc(/C=N/c2ccc(S(=O)(=O)Nc3ccccn3)cc2)cc(OC)c1OC showed a Ki of 526 nM. Compound COc1ccc(C2SCC(=O)N2c2ccc(S(=O)(=O)Nc3ccccn3)cc2)cc1OC (stereo unspecified) has a Ki of 1050 nM. Compound O=C1c2ccccc2SC(c2c[nH]c3ccccc23)N1c1ccc(S(=O)(=O)Nc2ccccn2)cc1 (stereo unspecified) has a Ki of 553 nM.
